≈ marks a conversion by molar mass, not a printed value.
Columns and labels:
[1] = Oral bioavailability in Sprague-Dawley rats; type: ADME, organism-based; conditions: rat, in vivo
Outline: (§1)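 Plasma was acetonitrile-precipitated and analysed by LC/MS/MS for prodrug and parent, then AUC was computed. From dose-normalized AUCs, Abs = AUC_PO,PV/AUC_IV,JV and F = AUC_PO,JV/AUC_IV,JV.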

[2] = Oral absorption in Sprague-Dawley rats; type: ADME, organism-based; conditions: rat, in vivo; outline: as §1
[3] = Solubility in phosphate buffer at pH 7.4; type: physicochemical
Outline: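 Kinetic solubility was measured in phosphate buffer pH 7.4 with 5% DMSO, prepared from a 10 mM DMSO stock. Samples were vortexed, then centrifuged at 4300 RPM for 10 min to remove insoluble material. The supernatant was quantified by HPLC/UV against a calibration standard.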

[4] = Stability in rat plasma at 10 uM after 2 hrs; type: ADME, cell-free; conditions: read-out: Stability
Outline: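 Frozen pooled human or rat plasma (sodium heparin) was incubated with compound at 37 °C for 2 h. Prodrug disappearance was followed by LC/MS/MS. Percent remaining is the prodrug peak area at 2 h divided by the area at time 0.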

[5] = species on record: Homo sapiens; test: Stability in human plasma at 10 uM after 2 hrs
[6] = Stability in human liver microsome at 2 uM after 1 hr; type: ADME; conditions: liver microsomes, read-out: Stability
Outline: (§2)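 Compound was incubated at 37 °C for 1 h with cryopreserved pooled male human or rat liver microsomes. Loss of prodrug was tracked by LC/MS/MS. Percent remaining at 1 h was taken as the end-point peak area over the time-0 peak area.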

[7] = Stability in rat liver microsome at 2 uM after 1 hr; type: ADME; conditions: liver microsomes, read-out: Stability; outline: as §2

| bioavailability [1] [%] | Fa [2] [%] | solubility [3] [µM] | remaining at 2 h, 10 µM [4] [%] | remaining at 2 h, 10 µM [5] [%] | remaining at 1 h, 2 µM [6] [%] | remaining at 1 h, 2 µM [7] [%] | Compound |
| --- | --- | --- | --- | --- | --- | --- | --- |
| 23 | 53 | < 10 | 100 | 100 | – | 49 | CC(C)OC(=O)NC(=N)c1ccc2[nH]c(-c3cccc(-c4ccccc4O)c3O)cc2c1 |
| 100 | 100 | 24 (≈ 9.59 µg/mL) | 94 | 100 | 55 | 42 | C=CCO/N=C(/N)c1ccc2[nH]c(-c3cccc(-c4ccccc4O)c3O)cc2c1 |
| 10 | 54 | 25 (≈ 10 µg/mL) | 100 | 100 | 63 | 69 | CC(C)ONC(=N)c1ccc2[nH]c(-c3cccc(-c4ccccc4O)c3O)cc2c1 |
| 38 | 60 | < 10 | 99 | 100 | 100 | 78 | CC(C)(C)ONC(=N)c1ccc2[nH]c(-c3cccc(-c4ccccc4O)c3O)cc2c1 |
| 67 | 53 | 43 (≈ 16.7 µg/mL) | 100 | 100 | 50 | 70 | CCONC(=N)c1ccc2[nH]c(-c3cccc(-c4ccccc4O)c3O)cc2c1 |
| – | – | < 10 | 95 | 100 | 37 | 53 | CCOC(=O)NC(=N)c1ccc2[nH]c(-c3cccc(-c4ccccc4O)c3O)cc2c1 |
| 15 | 39 | 380 (≈ 137 µg/mL) | 94 | 97 | 41 | 9 | N/C(=N/O)c1ccc2[nH]c(-c3cccc(-c4ccccc4O)c3O)cc2c1 |

Continued, molecule first:

| Compound | bioavailability [1] [%] | Fa [2] [%] | solubility [3] [µM] | remaining at 2 h, 10 µM [4] [%] | remaining at 2 h, 10 µM [5] [%] | remaining at 1 h, 2 µM [6] [%] | remaining at 1 h, 2 µM [7] [%] |
| --- | --- | --- | --- | --- | --- | --- | --- |
| Oc1ccccc1-c1cccc(-c2nc3ccccc3[nH]2)c1O | 16 | 100 | – | – | – | – | – |
| N/C(=N/C(=O)OCC(Cl)(Cl)Cl)c1ccc2[nH]c(-c3cccc(-c4ccccc4O)c3O)cc2c1 | 14 | 21 | < 10 | 89 | 100 | 87 | 9 |
| N=C(N)c1ccc2nc(-c3cccc(-c4cc(F)ccc4O)c3O)[nH]c2c1 | < 1 | < 1 | – | – | – | – | – |
| CC(=O)OC(C)OC(=O)NC(=N)c1ccc2[nH]c(-c3cccc(-c4ccccc4O)c3O)cc2c1 (stereo not drawn) | – | – | < 10 | 37 | 96 | 9 | 12 |
| N=C(N)c1ccc2[nH]c(-c3cccc(-c4cc(F)ccc4O)c3O)cc2c1 | < 1 | – | 83 (≈ 30 µg/mL) | 100 | 100 | 61 | 100 |

— ChEMBL document CHEMBL1146956, “Factor VIIa inhibitors: a prodrug strategy to improve oral bioavailability” (Bioorg Med Chem Lett, 2006)
